PGC1a acetyl inh – PGC1a acetylation modulation, inhibitor mode; U2OS PGC1a acetylation, AlphaScreen anti-acetyl-lysine; with virally co-expressed GCN5 acetyltransferase; inhibition, % at 15.6 µM; 350,000 compounds, 0.17% hits; AID 651687;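 active means every replicate shows inhibition of at least 40%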
Rtt109 HAT inh – inhibitors of Candida albicans Rtt109/Vps75 histone acetyltransferase. Q5AAJ8. purified Rtt109/Vps75, ThioGlo CoA-SH fluorescence, 4 h. inhibition, % at 34.9 µM. 330,000 compounds, 0.16% hits. AID 540336;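 active means inhibition of at least 50% in every replicate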
S100A4 MyoIIA – S100A4-myosin IIA interaction inhibition | P26447 | S100A4/TAMRA-MyoIIA peptide fluorescence polarization | inhibition, % at 10.7 µM | 360,000 compounds, 0.14% hits | AID 652163;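 active means mean inhibition of at least 70% across replicates, with every replicate also reaching that level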
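incubation = readout 5 min after mixing, signal stable up to 60 min | system = S100A4 monomer protein | buffer or medium = HEPES pH 7.2 with CaCl2, KCl, NaCl, DTT, Triton | benchmarks = neutral control DMSO, positive control TFP | also added = fluorescent myosin IIA peptide, 5 nM | compound dosing = one concentration per compound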
ERAP1 HTS inh – ERAP1 (human) enzyme inhibition; Q9NZ08; recombinant ERAP1, Leu-AMC fluorescence, 60 min; inhibition, % at 10.7 µM; 340,000 compounds, 0.15% hits;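 active means mean replicate inhibition of at least 30%, or all replicates individually reaching that 30% level; inactive means mean below 30% and not every replicate reaching it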
Statin myotox sup – suppression of simvastatin myotoxicity | C2C12 myotubes + simvastatin, ATP luminescence, 48 h; scaled: DMSO 0, geranylgeraniol control 100 | rescue of ATP level, % at 7.49 µM | 330,000 compounds, 0.78% hits | AID 602340;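 active means mean ATP rescue above about 67%, or every replicate alone reaching that limit, limit read from the data, passing the limit was not always enough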;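 further: myotubes were challenged with 10 µM simvastatin during compound exposure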
A number is an active result; n = inactive; u = inconclusive; x = not tested or not shown; ! = a repeat was not active. Compounds with a hit are over-represented: about 0.98% of the library has one in this group of screens.

SMILES	PGC1a acetyl inh	Rtt109 HAT inh	S100A4 MyoIIA	ERAP1 HTS inh	Statin myotox sup
COc1ccc(-c2ccc3c(c2)[C@@H]2[C@@H](CCN2C(=O)NC2CCCC2)[C@H](CO)N3C)cc1	n	x	82	n	x
Cc1cc(C)n2c(SCc3c(C)noc3C)nnc2n1	n	n	x	x	93
C[C@H]1CN([C@@H](C)CO)C(=O)c2cc(C3=CCCCC3)cnc2O[C@H]1CN(C)C(=O)c1ccccn1	n	x	n	n	u
CC(C)CC(NC(=O)C1CCC(C)CC1)C(=O)Nc1cccnc1 (stereo not drawn)	n	n	x	x	108.3
Cc1cc(=O)[nH]c(Nc2c(C)n(C)n(-c3ccccc3)c2=O)n1	n	n	x	x	124
Cc1cc(C(=O)COC(=O)CN=C2NS(=O)(=O)c3ccccc32)c(C)n1CCc1ccc(Cl)cc1	n	n	n	n	112
C[C@H](CO)N1C[C@H](C)[C@@H](CN(C)C(=O)C2CCC2)Oc2cc(-c3ccncc3)ccc2S1(=O)=O	n	x	x	x	n
COc1cccc(NC(=O)c2cccc(OC)c2OC)c1	n	n	x	x	116
CC(=O)c1cccc(NC(=O)c2ccc(OC3CSC3)cc2)c1	n	n	n	n	x
CN1C(=O)c2cc(NC(=O)C3CCCC3)ccc2OC[C@@H]2O[C@@H](CC(=O)O)CC[C@H]21	n	x	n	n	n
COCCNC(=O)CSc1nc2ccccc2c2nc(C)nn12	n	n	x	x	124.0
C[C@H](CO)N1C[C@H](C)[C@@H](CN(C)S(=O)(=O)c2ccccc2)Oc2ccc(NC(=O)Nc3cccc4ccccc34)cc2CC1=O	n	x	n	n	n
Cc1noc(C)c1S(=O)(=O)Nc1ccc2c(c1)C(=O)N([C@@H](C)CO)C[C@@H](C)[C@@H](CN(C)C(=O)NC1CCCCC1)O2	n	x	n	n	n
Cc1cc(N2CCN(S(=O)(=O)Cc3ccccc3)CC2)n2ncnc2n1	n	n	x	x	n
Cc1nc2ccc(NC(=O)c3ccc(=O)[nH]c3)cc2s1	x	n	n	37.0	n
C[C@@H]1CN([C@H](C)CO)C(=O)c2cc(NC(=O)Nc3cccc4ccccc34)ccc2O[C@@H]1CN(C)Cc1ccc(C(=O)Nc2ccccc2N)cc1	n	x	n	n	149
COc1ccccc1C(=O)NNC(=O)Cc1ccccc1	x	n	n	n	n
C[C@@H]1CN([C@@H](C)CO)C(=O)c2cc(NC(=O)CCC(F)(F)F)ccc2O[C@@H](C)CCCCO[C@H]1CN(C)Cc1ccc(C(=O)O)cc1	n	x	n	n	x
Cc1ccc(/C=C2/SC(=O)N(CC(=O)N3CCOCC3)C2=O)s1	n	n	105.9	n	n
CCOC(=O)CCCCC(=O)c1[nH]c(=O)[nH]c1CSc1nc2ccccc2[nH]1	n	n	n	n	95.5
COc1ccc(Cl)cc1-c1cc(C(=O)Nc2ccccc2)[nH]n1	n	x	n	n	n
Fc1ccc(C(c2nnnn2C2CCCC2)N2CCN(Cc3ccccc3)CC2)cc1 (stereo not drawn)	n	n	x	x	137.1
CCCC(=O)Nc1ccc2c(c1)C(=O)N(C)[C@H]1CC[C@@H](CC(=O)NC3CCCC3)O[C@H]1CO2	n	x	n	n	n
COCCN(C(=O)c1c(C)noc1C)c1c(N)n(CC(C)C)c(=O)[nH]c1=O	n	n	n	82.6	n
Cc1ccc(N2CC(c3nc4ccccc4n3C)CC2=O)cc1C (stereo not drawn)	n	n	n	n	n
SMILES	PGC1a acetyl inh	Rtt109 HAT inh	S100A4 MyoIIA	ERAP1 HTS inh	Statin myotox sup
CCCC(=O)Nc1ccc2c(c1)OC[C@@H](C)N(Cc1ccncc1)C[C@@H](C)[C@H](OC)CN(C)C2=O	n	x	n	n	n
C[C@@H]1CCCCO[C@@H](CN(C)Cc2ccc(C(=O)O)cc2)[C@H](C)CN([C@H](C)CO)C(=O)c2cc(NC(=O)CCCN(C)C)ccc2O1	n	x	130	n	x
COc1cccc(S(=O)(=O)N(C)C[C@H]2Oc3cc(C#CCC(C)C)ccc3S(=O)(=O)N([C@H](C)CO)C[C@H]2C)c1	n	x	n	n	n
CN(c1ccccc1C(=O)Nc1ccc2c(c1)OCCO2)S(C)(=O)=O	n	n	x	x	n
CCc1ccc(S(=O)(=O)/N=C2\C=C(Nc3ccc(O)cc3)C(=O)c3ccccc32)cc1	63.4	n	x	x	n
CS(=O)(=O)N1CCN(C(=O)c2cc(-c3ccncc3)nc3ccc(Cl)cc23)CC1	n	n	x	x	107.9
C/C=C/c1cnc2c(c1)C(=O)N([C@H](C)CO)C[C@@H](C)[C@H](CN(C)Cc1ccccc1)O2	n	x	n	n	n
Nc1nc2n[nH]nc2c(=O)[nH]1	n	n	n	n	90.1
CCNC(=S)NNC(=O)CCc1nc2cc(Cl)ccc2n(Cc2ccccc2)c1=O	n	n	n	n	n
O=C(COC(=O)Cc1ccccc1[N+](=O)[O-])Nc1nnc(-c2ccccc2)o1	n	55.7	n	n	x
COC(=O)c1c(NC(=O)C2CCCCC2)sc2c1CCN(C(C)C)C2	n	n	n	n	n
O=C(Cc1n[nH]c(=O)c2ccccc12)NCc1ccc(Cl)cc1	n	n	n	n	n
C[C@@H]1CCCCO[C@@H](CN(C)C(=O)Cc2ccccc2)[C@@H](C)CN([C@H](C)CO)C(=O)c2cc(NC(=O)Cc3ccccc3)ccc2O1	n	x	n	n	n
N#Cc1cccc(-c2ccc3c(c2)[C@@H]2[C@@H](CCN2C(=O)c2ccncc2)[C@@H](CO)N3)c1	n	x	97.7	n	n
Cn1c(=O)cc2c3c(c(N4CCCCC4)ccc31)C(=O)c1ccccc1-2	n	x	103.4	n	x
CCCN1CCN(CCCNC(=O)c2cc3c(s2)-c2ccccc2OC3)CC1	x	n	n	n	n
COc1cccc(C(=O)Nc2ccncc2)c1OC	x	n	n	n	n
C=C(C)Cn1c(CCCNC(=O)C(C)(C)C)nc2ccccc21	n	n	x	x	154
COc1ccc(-c2[nH]ncc2CNCC(C)(C)N2CCOCC2)cc1F	n	n	n	n	88
O=C(CCCN1C(=O)/C(=C/c2ccccc2)SC1=S)Nc1ccc(C(=O)O)c(O)c1	n	n	n	n	n
COc1ccc(S(=O)(=O)Nc2ccc3c(c2)C(=O)N([C@H](C)CO)C[C@H](C)[C@H](CN(C)S(=O)(=O)c2ccc(F)cc2)OCCCC[C@H](C)O3)cc1	n	x	n	n	107
O=C1c2ccccc2NC(c2cccc(F)c2)N1Cc1ccccc1 (stereo not drawn)	n	n	n	n	n
O=C1c2ccccc2NC(c2cccc(F)c2)N1Cc1ccco1 (stereo not drawn)	n	n	n	n	114.5
CCN(CC)c1ccc(C(=C2C=CC(=[N+](CC)CC)C=C2)c2ccccc2)cc1	x	n	n	n	x
COc1cccc(S(=O)(=O)N[C@@H]2CC[C@H](CCn3cc(-c4ccccc4OC)nn3)O[C@H]2CO)c1	n	x	n	n	n
C[C@@H]1CN([C@H](C)CO)C(=O)c2cc(NC(=O)Nc3cccc4ccccc34)ccc2O[C@H]1CN(C)Cc1ccc(C(=O)Nc2ccccc2N)cc1	n	x	n	n	n
CCCC(=O)Nc1ccc2c(c1)OC[C@@H](C)N(C(=O)c1cnccn1)C[C@@H](C)[C@H](OC)CN(C)C2=O	n	x	141.5	n	n
CC(C)C[C@H]1CNC(=S)N1CC1CCCN1C[C@H](Cc1ccccc1)N1C[C@H](Cc2ccc(O)cc2)N(CC2CCCCCC2)C1=S (stereo partly drawn)	50.6	n	n	n	n
